Assay results of several laboratories.
Each line is one published result; the experiments were not run side by side.
Target: 3-phosphoinositide-dependent protein kinase 1 (PDPK1, Homo sapiens, UniProt O15530)
One construct used (O15530 1-556): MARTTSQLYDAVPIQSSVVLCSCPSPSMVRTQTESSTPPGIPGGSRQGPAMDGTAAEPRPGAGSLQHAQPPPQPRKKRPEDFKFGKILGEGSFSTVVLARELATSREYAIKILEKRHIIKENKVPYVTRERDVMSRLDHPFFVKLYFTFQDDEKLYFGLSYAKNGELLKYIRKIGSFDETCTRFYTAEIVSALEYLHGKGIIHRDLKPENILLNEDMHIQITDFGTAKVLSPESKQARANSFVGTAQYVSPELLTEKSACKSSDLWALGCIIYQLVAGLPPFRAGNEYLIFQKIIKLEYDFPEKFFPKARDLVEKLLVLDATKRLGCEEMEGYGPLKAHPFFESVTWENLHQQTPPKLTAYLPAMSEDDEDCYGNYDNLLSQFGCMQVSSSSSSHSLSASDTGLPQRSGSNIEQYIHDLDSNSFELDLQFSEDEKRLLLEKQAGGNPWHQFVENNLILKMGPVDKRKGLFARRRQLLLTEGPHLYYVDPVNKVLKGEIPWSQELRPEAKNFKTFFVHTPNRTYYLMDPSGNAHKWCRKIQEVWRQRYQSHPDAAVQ

SMILES | assay | conditions | quantity | result
CC(C)(C)C(=O)c1sc(NC2CCCCC2)nc1N | enzyme activity, inhibitor | 10 µM | remaining activity | 108%
CCN(CC)c1ccc(C2=NNC(=O)CC2C)cc1[N+](=O)[O-] (stereo not shown) | enzyme activity, inhibitor | 10 µM | remaining activity | 116%
Cc1ccc(C(=O)NCc2ccsc2)cc1C#Cc1cn(C(C)C)c2ncnc(N)c12 | enzyme activity, inhibitor | 1 µM | activity vs control | 98%
O=C(O)[C@@H]1[C@@H](Cn2nnc3ccccc3c2=O)CC[C@H]1C(=O)c1ccc(OCCC2CCOCC2)cc1 | cell-free assay, competition with immobilised ligand | 1 µM | remaining binding | 80%
FC(F)c1nc2ccccc2n1-c1nc(N2CCOCC2)nc(N2CCOCC2)n1 | enzyme activity, inhibitor | 10 µM | remaining activity | 92%
N#CCCc1ccc2c(c1)-c1[nH]c3ccc([N+](=O)[O-])cc3c1CC(=O)N2 | cell-free assay | 0.5 µM | remaining signal | 79.8%
CC(C)(O)[C@H]1CC[C@H](Nc2ccc3ncc(-c4cccc(C(F)(F)F)c4)n3n2)CC1 | enzyme activity, inhibitor | 1 µM | remaining activity | 105%
O=C(N[C@H]1CCCCC/C=C\C2C[C@@]2(C(=O)O)NC(=O)[C@@H]2C[C@@H](Oc3ccncc3)CN2C1=O)OC1CCCC1 (stereo partly shown) | binding, competition with immobilised ligand | 1 µM | remaining binding | 92%
CCCOc1ccc(OC)c(F)c1C(=O)c1ccc(C(=O)N[C@@H]2CNC[C@H]2NC(=O)c2ccc3[nH]ncc3c2)cc1 | enzyme activity, inhibitor | 10 µM | remaining activity | 102%
CC(C)CC(=O)N1CCc2nc(-c3ccc(Br)cc3)nc(N(C)Cc3ccccc3)c2C1 | cell-free assay, competition with immobilised ligand | 0.1 µM | remaining binding | 100%
COc1cc(Cl)c(C(=O)N[C@@H](CN[C@H]2CC[C@@H](N)CC2)Cc2ccc(C#N)cc2)cc1-c1ccc(CN[C@H](C)c2ccc(C)cc2)o1 | enzyme activity, inhibitor | 1 µM | remaining activity | 73%
CN(C)C1CCN(CC#Cc2nn(C3CCCC3)c3nc(NCc4ccccc4)ncc23)C1 (stereo not shown) | enzyme activity, inhibitor, FRET | 1 µM | inhibition | 4%
C#Cc1cccc(Nc2ncnc3cc(OCCOC)c(OCCOC)cc23)c1 | cell-free assay | 0.5 µM | remaining signal | 83.8%
Cc1c(NC(=O)c2cc(C(N)=O)nc3cc(F)ccc23)c(C(F)(F)F)nn1Cc1ccc(C(C)(C)C)cc1 | cell-free assay, competition with immobilised ligand | 1 µM | remaining binding | 94%
O=C1NC(=O)c2cc(Nc3ccc(F)cc3)c(Nc3ccc(F)cc3)cc21 | cell-free assay | 0.5 µM | remaining signal | 102%
Cc1nc(N2CC[C@@H](O)C2)ncc1-c1cc(C(F)(F)F)cc2[nH]ncc12 | binding, competition with immobilised ligand | 1 µM | remaining binding | 100%
COc1cc(Nc2cnc(C#N)c(O[C@H](C)CN(C)C)n2)ncc1-c1cnn(C)c1 | enzyme activity, inhibitor, radiometric | 10 µM | remaining activity | 76%
O=C(Nc1cnn(-c2csc(C(=O)NC3COC3)c2)c1)Nc1ccccc1Cl | enzyme activity, inhibitor | 5 µM | remaining activity | 101%
O=C(O)c1cc(-c2ccc(C3CCNCC3)cc2)c2ccc(-c3ccc(C(F)(F)F)cc3)cc2c1 | cell-free assay, competition with immobilised ligand | 1 µM | remaining binding | 100%
CS(=O)(=O)CCNCc1ccc(-c2ccc3ncnc(Nc4ccc(OCc5cccc(F)c5)c(Cl)c4)c3c2)o1 | cell-free assay | 0.5 µM | remaining signal | 86.4%
Cc1ccc(C(=O)Nc2ccc(CN3CCN(C)CC3)c(C(F)(F)F)c2)cc1C#Cc1cnc2cccnn12 | enzyme activity, inhibitor | 23.5 nM | remaining activity | 94%
CC(C)(C)c1nc(-c2cccc(NS(=O)(=O)c3c(F)cccc3F)c2F)c(-c2ccnc(N)n2)s1 | enzyme activity, inhibitor, radiometric | 1 µM | remaining activity | 94%
Cc1cnc(NC2CCOCC2)nc1-n1cnc(C(=O)NC(CN)c2cc(F)cc(Cl)c2)c1 (stereo not shown) | enzyme activity, inhibitor, radiometric | 1 µM | remaining activity | 84%
c1ccc(N2CCN(Cc3nc4ccccc4[nH]3)CC2)nc1 | binding, competition with immobilised ligand | 1 µM | remaining binding | 89%
C[S+]([O-])c1ccc(-c2nc(-c3ccncc3)c(-c3ccc(F)cc3)[nH]2)cc1 (stereo not shown) | cell-free assay | 0.5 µM | remaining signal | 96.3%
